From ChEMBL document CHEMBL1135850, “P1 Phenethyl peptide boronic acid inhibitors of HCV NS3 protease” (Bioorg Med Chem Lett, 2002)
Peptide text beside a SMILES is read from it. * marks the point of attachment. X5 = Cc1ccc(CC[C@H](N*)B2O[C@@H]3C[C@@H]4C[C@@H](C4(C)C)[C@]3(C)O2)c(C)c1; X7 = Cc1ccc(C)c(CC[C@H](N*)B2O[C@@H]3C[C@@H]4C[C@@H](C4(C)C)[C@]3(C)O2)c1; X2 = Cc1ccccc1CC[C@H](N*)B1O[C@@H]2C[C@@H]3C[C@@H](C3(C)C)[C@]2(C)O1; X1 = CC1(C)[C@@H]2C[C@H]3OB([C@H](CCc4ccccc4F)N*)O[C@@]3(C)[C@H]1C2; X6 = CC1(C)[C@@H]2C[C@H]3OB([C@H](CCCc4ccccc4)N*)O[C@@]3(C)[C@H]1C2; X15 = CC1(C)[C@@H]2C[C@H]3OB([C@H](Cc4ccccc4)N*)O[C@@]3(C)[C@H]1C2; X9 = CC1(C)[C@@H]2C[C@H]3OB([C@@H](N*)c4ccccc4)O[C@@]3(C)[C@H]1C2; X13 = CCCCC[C@H](N*)B1O[C@@H]2C[C@@H]3C[C@@H](C3(C)C)[C@]2(C)O1

biological target: T1, Neutrophil elastase (Homo sapiens, UniProt P08246); assay: Inhibitory concentration against Human leukocyte Elastase
T1 sequence (P08246 whole entry): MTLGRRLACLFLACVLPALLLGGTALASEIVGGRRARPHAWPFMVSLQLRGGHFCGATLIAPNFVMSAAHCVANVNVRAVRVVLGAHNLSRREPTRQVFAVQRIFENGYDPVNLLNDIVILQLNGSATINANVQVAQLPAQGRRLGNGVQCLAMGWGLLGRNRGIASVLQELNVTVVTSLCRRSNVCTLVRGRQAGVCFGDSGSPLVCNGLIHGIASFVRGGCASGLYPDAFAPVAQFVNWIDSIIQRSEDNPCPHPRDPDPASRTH
In short: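 Human neutrophil elastase (stock 1 mg/mL in PBS with 10% glycerol) with MeO-Suc-Ala-Ala-Pro-Val-p-nitroanilide substrate in PBS at room temperature, DMSO ≤2%. Inhibitors were tested as pinanediol esters. Substrate hydrolysis was followed at 405 nm to derive kinetic parameters.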

Structure (SMILES) | IC50 [nM]
CC(C)c1ccc(CC[C@H](NC(=O)[C@H]2CCCN2C(=O)[C@@H](NC(=O)[C@@H](NC(=O)[C@H](CCC(=O)O)NC(=O)[C@@H](N)CC(=O)O)C(C)C)C(C)C)B2O[C@@H]3C[C@@H]4C[C@@H](C4(C)C)[C@]3(C)O2)cc1 | 450
CC(C)[C@H](NC(=O)[C@H](CCC(=O)O)NC(=O)[C@@H](N)CC(=O)O)C(=O)N[C@H](C(=O)N1CCC[C@@H]1C(=O)N[C@@H](CCc1ccc(C2CCCCC2)cc1)B1O[C@@H]2C[C@@H]3C[C@@H](C3(C)C)[C@]2(C)O1)C(C)C | 400
CC(C)[C@H](NC(=O)[C@H](CCC(=O)O)NC(=O)[C@@H](N)CC(=O)O)C(=O)N[C@H](C(=O)N1CCC[C@@H]1C(=O)N[C@@H](CCc1ccc(Oc2ccccc2)cc1)B1O[C@@H]2C[C@@H]3C[C@@H](C3(C)C)[C@]2(C)O1)C(C)C | 220
CC(C)[C@H](NC(=O)[C@H](CCC(=O)O)NC(=O)[C@@H](N)CC(=O)O)C(=O)N[C@H](C(=O)N1CCC[C@@H]1C(=O)N[C@@H](CCc1ccc(C(F)(F)F)cc1)B1O[C@@H]2C[C@@H]3C[C@@H](C3(C)C)[C@]2(C)O1)C(C)C | 1800
CC(C)[C@H](NC(=O)[C@H](CCC(=O)O)NC(=O)[C@@H](N)CC(=O)O)C(=O)N[C@H](C(=O)N1CCC[C@@H]1C(=O)N[C@@H](CCc1ccc(Cl)cc1)B1O[C@@H]2C[C@@H]3C[C@@H](C3(C)C)[C@]2(C)O1)C(C)C | 1400
CC(C)CCC[C@H](NC(=O)[C@H]1CCCN1C(=O)[C@@H](NC(=O)[C@@H](NC(=O)[C@H](CCC(=O)O)NC(=O)[C@@H](N)CC(=O)O)C(C)C)C(C)C)B1O[C@@H]2C[C@@H]3C[C@@H](C3(C)C)[C@]2(C)O1 | 7300
Cc1ccc(CC[C@H](NC(=O)[C@H]2CCCN2C(=O)[C@@H](NC(=O)[C@@H](NC(=O)[C@H](CCC(=O)O)NC(=O)[C@@H](N)CC(=O)O)C(C)C)C(C)C)B2O[C@@H]3C[C@@H]4C[C@@H](C4(C)C)[C@]3(C)O2)cc1 | 5000
CC(C)[C@H](NC(=O)[C@H](CCC(=O)O)NC(=O)[C@@H](N)CC(=O)O)C(=O)N[C@H](C(=O)N1CCC[C@@H]1C(=O)N[C@@H](CCc1ccc(C(C)(C)C)cc1)B1O[C@@H]2C[C@@H]3C[C@@H](C3(C)C)[C@]2(C)O1)C(C)C | 340
CC(C)C[C@H](NC(=O)[C@H]1CCCN1C(=O)[C@@H](NC(=O)[C@@H](NC(=O)[C@H](CCC(=O)O)NC(=O)[C@@H](N)CC(=O)O)C(C)C)C(C)C)B1O[C@@H]2C[C@@H]3C[C@@H](C3(C)C)[C@]2(C)O1 | 60
CC(C)[C@H](NC(=O)[C@H](CCC(=O)O)NC(=O)[C@@H](N)CC(=O)O)C(=O)N[C@H](C(=O)N1CCC[C@@H]1C(=O)N[C@@H](CCc1ccc(O)cc1)B1O[C@@H]2C[C@@H]3C[C@@H](C3(C)C)[C@]2(C)O1)C(C)C | 900
CC[C@H](NC(=O)[C@H]1CCCN1C(=O)[C@@H](NC(=O)[C@@H](NC(=O)[C@H](CCC(=O)O)NC(=O)[C@@H](N)CC(=O)O)C(C)C)C(C)C)B1O[C@@H]2C[C@@H]3C[C@@H](C3(C)C)[C@]2(C)O1 | 20
CC(C)[C@H](NC(=O)[C@H](CCC(=O)O)NC(=O)[C@@H](N)CC(=O)O)C(=O)N[C@H](C(=O)N1CCC[C@@H]1C(=O)N[C@@H](CCc1ccccc1)B1O[C@@H]2C[C@@H]3C[C@@H](C3(C)C)[C@]2(C)O1)C(C)C | 3500
CC(C)[C@H](NC(=O)[C@H](CCC(=O)O)NC(=O)[C@@H](N)CC(=O)O)C(=O)N[C@H](C(=O)N1CCC[C@@H]1C(=O)N[C@@H](CCc1ccc(-c2ccccc2)cc1)B1O[C@@H]2C[C@@H]3C[C@@H](C3(C)C)[C@]2(C)O1)C(C)C | 900
CC(C)[C@H](NC(=O)[C@H](CCC(=O)O)NC(=O)[C@@H](N)CC(=O)O)C(=O)N[C@H](C(=O)N1CCC[C@@H]1C(=O)N[C@@H](CCc1ccc(Br)cc1)B1O[C@@H]2C[C@@H]3C[C@@H](C3(C)C)[C@]2(C)O1)C(C)C | 1600
CC(C)[C@H](NC(=O)[C@H](CCC(=O)O)NC(=O)[C@@H](N)CC(=O)O)C(=O)N[C@H](C(=O)N1CCC[C@@H]1C(=O)N[C@@H](CCCCc1ccccc1)B1O[C@@H]2C[C@@H]3C[C@@H](C3(C)C)[C@]2(C)O1)C(C)C | 400
Cc1cccc(CC[C@H](NC(=O)[C@H]2CCCN2C(=O)[C@@H](NC(=O)[C@@H](NC(=O)[C@H](CCC(=O)O)NC(=O)[C@@H](N)CC(=O)O)C(C)C)C(C)C)B2O[C@@H]3C[C@@H]4C[C@@H](C4(C)C)[C@]3(C)O2)c1 | 5700
CC(C)[C@H](NC(=O)[C@H](CCC(=O)O)NC(=O)[C@@H](N)CC(=O)O)C(=O)N[C@H](C(=O)N1CCC[C@@H]1C(=O)N[C@@H](CCc1ccc(F)cc1)B1O[C@@H]2C[C@@H]3C[C@@H](C3(C)C)[C@]2(C)O1)C(C)C | 800
COc1ccc(CC[C@H](NC(=O)[C@H]2CCCN2C(=O)[C@@H](NC(=O)[C@@H](NC(=O)[C@H](CCC(=O)O)NC(=O)[C@@H](N)CC(=O)O)C(C)C)C(C)C)B2O[C@@H]3C[C@@H]4C[C@@H](C4(C)C)[C@]3(C)O2)cc1 | 560

biological target: T2, NS3 (Hepatitis C virus, UniProt A3EZJ3); assay: Binding affinity against Hepatitis C virus NS3 protease; set-up: species or system Hepacivirus hominis
In short: (§1)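 Continuous fluorescence assay with 4 nM NS3 protease plus NS4A cofactor peptide, in 50 mM Tris pH 7.0, 5 mM DTT, 50% glycerol, 2% CHAPS. Serially diluted inhibitors, given as boronic acid pinanediol esters, were preincubated with enzyme for 15 min. The reaction was started with the FRET ester substrate Ac-DED(EDANS)EEAbuψ[COO]ASK(DABCYL)-NH2 at ambient temperature and read at excitation 360 nm, emission 530 nm.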

Structure (SMILES) | Ki [nM]
CC(C)[C@H](NC(=O)[C@H](CCC(=O)O)NC(=O)[C@@H](N)CC(=O)O)C(=O)N[C@H](C(=O)N1CCC[C@H]1C(=O)N[C@@H](CCc1ccccc1)B1O[C@@H]2C[C@@H]3C[C@@H](C3(C)C)[C@]2(C)O1)C(C)C | 8
CC(C)[C@H](NC(=O)[C@H](CCC(=O)O)NC(=O)[C@@H](N)CC(=O)O)C(=O)N[C@H](C(=O)N1CCC[C@H]1C(=O)N[C@@H](CCc1ccc(Br)cc1)B1O[C@@H]2C[C@@H]3C[C@@H](C3(C)C)[C@]2(C)O1)C(C)C | 4
CC(C)[C@H](NC(=O)[C@H](CCC(=O)O)NC(=O)[C@@H](N)CC(=O)O)C(=O)N[C@H](C(=O)N1CCC[C@H]1C(=O)N[C@@H](CCc1ccc(Cl)cc1)B1O[C@@H]2C[C@@H]3C[C@@H](C3(C)C)[C@]2(C)O1)C(C)C | 2
CC(C)[C@H](NC(=O)[C@H](CCC(=O)O)NC(=O)[C@@H](N)CC(=O)O)C(=O)N[C@H](C(=O)N1CCC[C@H]1C(=O)N[C@@H](CCCc1ccccc1)B1O[C@@H]2C[C@@H]3C[C@@H](C3(C)C)[C@]2(C)O1)C(C)C (H-DEVVP-X6) | 200
CC(C)[C@H](NC(=O)[C@H](CCC(=O)O)NC(=O)[C@@H](N)CC(=O)O)C(=O)N[C@H](C(=O)N1CCC[C@H]1C(=O)N[C@@H](CCCCc1ccccc1)B1O[C@@H]2C[C@@H]3C[C@@H](C3(C)C)[C@]2(C)O1)C(C)C | 10
CC(C)[C@H](NC(=O)[C@H](CCC(=O)O)NC(=O)[C@@H](N)CC(=O)O)C(=O)N[C@H](C(=O)N1CCC[C@H]1C(=O)N[C@@H](CCc1ccc(C(C)(C)C)cc1)B1O[C@@H]2C[C@@H]3C[C@@H](C3(C)C)[C@]2(C)O1)C(C)C | 3
CC(C)CCC[C@H](NC(=O)[C@@H]1CCCN1C(=O)[C@@H](NC(=O)[C@@H](NC(=O)[C@H](CCC(=O)O)NC(=O)[C@@H](N)CC(=O)O)C(C)C)C(C)C)B1O[C@@H]2C[C@@H]3C[C@@H](C3(C)C)[C@]2(C)O1 | 7
CC(C)[C@H](NC(=O)[C@H](CCC(=O)O)NC(=O)[C@@H](N)CC(=O)O)C(=O)N[C@H](C(=O)N1CCC[C@H]1C(=O)N[C@H](B1O[C@@H]2C[C@@H]3C[C@@H](C3(C)C)[C@]2(C)O1)c1ccccc1)C(C)C (H-DEVVP-X9) | 900
CC[C@H](NC(=O)[C@@H]1CCCN1C(=O)[C@@H](NC(=O)[C@@H](NC(=O)[C@H](CCC(=O)O)NC(=O)[C@@H](N)CC(=O)O)C(C)C)C(C)C)B1O[C@@H]2C[C@@H]3C[C@@H](C3(C)C)[C@]2(C)O1 | 8
CC(C)[C@H](NC(=O)[C@H](CCC(=O)O)NC(=O)[C@@H](N)CC(=O)O)C(=O)N[C@H](C(=O)N1CCC[C@H]1C(=O)N[C@@H](CCc1ccc(Oc2ccccc2)cc1)B1O[C@@H]2C[C@@H]3C[C@@H](C3(C)C)[C@]2(C)O1)C(C)C | 3
CCCCC[C@H](NC(=O)[C@@H]1CCCN1C(=O)[C@@H](NC(=O)[C@@H](NC(=O)[C@H](CCC(=O)O)NC(=O)[C@@H](N)CC(=O)O)C(C)C)C(C)C)B1O[C@@H]2C[C@@H]3C[C@@H](C3(C)C)[C@]2(C)O1 (H-DEVVP-X13) | 12
CC(C)[C@H](NC(=O)[C@H](CCC(=O)O)NC(=O)[C@@H](N)CC(=O)O)C(=O)N[C@H](C(=O)N1CCC[C@H]1C(=O)N[C@@H](Cc1ccccc1)B1O[C@@H]2C[C@@H]3C[C@@H](C3(C)C)[C@]2(C)O1)C(C)C (H-DEVVP-X15) | 500
CC(C)[C@H](NC(=O)[C@H](CCC(=O)O)NC(=O)[C@@H](N)CC(=O)O)C(=O)N[C@H](C(=O)N1CCC[C@H]1C(=O)N[C@@H](CCc1ccccc1F)B1O[C@@H]2C[C@@H]3C[C@@H](C3(C)C)[C@]2(C)O1)C(C)C (H-DEVVP-X1) | 18

biological target: T2, NS3; assay: Inhibitory concentration against Hepatitis C virus NS3 protease; set-up: species or system Hepacivirus hominis; in short: as §1

Structure (SMILES) | IC50 [nM]
Cc1ccccc1CC[C@H](NC(=O)[C@@H]1CCCN1C(=O)[C@@H](NC(=O)[C@@H](NC(=O)[C@H](CCC(=O)O)NC(=O)[C@@H](N)CC(=O)O)C(C)C)C(C)C)B1O[C@@H]2C[C@@H]3C[C@@H](C3(C)C)[C@]2(C)O1 (H-DEVVP-X2) | 820
Cc1ccc(CC[C@H](NC(=O)[C@@H]2CCCN2C(=O)[C@@H](NC(=O)[C@@H](NC(=O)[C@H](CCC(=O)O)NC(=O)[C@@H](N)CC(=O)O)C(C)C)C(C)C)B2O[C@@H]3C[C@@H]4C[C@@H](C4(C)C)[C@]3(C)O2)c(C)c1 (H-DEVVP-X5) | 530
Cc1ccc(C)c(CC[C@H](NC(=O)[C@@H]2CCCN2C(=O)[C@@H](NC(=O)[C@@H](NC(=O)[C@H](CCC(=O)O)NC(=O)[C@@H](N)CC(=O)O)C(C)C)C(C)C)B2O[C@@H]3C[C@@H]4C[C@@H](C4(C)C)[C@]3(C)O2)c1 (H-DEVVP-X7) | 1000
